Experiments:
[1] = system: Rattus norvegicus; assay: Toxicity in po dosed Sprague-Dawley rat assessed as gross pathological changes administered via gavage; assay type: organism-based; conditions: in vivo
In short: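 Non-GLP repeated-dose study: female Sprague-Dawley rats given compound by oral gavage once daily for 7 days at 20, 60 and 180 mg/kg/day. Endpoints included weight bearing, gait coordination, respiratory rate, relative organ weights (liver, spleen, thymus), clinical chemistry and gross pathology; NOAEL derived.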

[2] = target: T1, Cytochrome P450 1A2 (Homo sapiens, UniProt P05177); assay: Inhibition of human CYP1A2 at 10 uM; assay type: ADME
T1 sequence (P05177 whole entry): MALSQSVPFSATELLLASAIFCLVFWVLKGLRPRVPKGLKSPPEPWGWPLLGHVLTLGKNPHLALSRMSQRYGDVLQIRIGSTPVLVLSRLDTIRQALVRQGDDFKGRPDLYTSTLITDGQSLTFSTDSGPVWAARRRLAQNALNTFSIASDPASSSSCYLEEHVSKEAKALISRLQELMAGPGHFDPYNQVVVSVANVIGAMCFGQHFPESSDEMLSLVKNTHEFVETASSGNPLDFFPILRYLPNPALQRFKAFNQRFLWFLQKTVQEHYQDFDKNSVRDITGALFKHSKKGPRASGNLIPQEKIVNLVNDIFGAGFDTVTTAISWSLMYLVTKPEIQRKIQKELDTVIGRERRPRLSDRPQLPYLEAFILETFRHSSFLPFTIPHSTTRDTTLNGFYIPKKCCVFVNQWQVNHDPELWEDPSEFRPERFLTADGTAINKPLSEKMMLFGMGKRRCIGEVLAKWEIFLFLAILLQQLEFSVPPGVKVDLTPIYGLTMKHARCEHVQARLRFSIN
In short: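 Test compound at 10 μM against a human CYP450 panel (CYP1A2, 2B6, 2C8, 2C9, 2C19, 2D6, 3A4/5). Direct inhibition was measured, and time-dependent inhibition was measured after a 30-min preincubation.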

[3] = target: Sodium channel protein type 5 subunit alpha (Homo sapiens, UniProt Q14524); assay: Inhibition of human Nav1.5 expressed in HEK293 cells assessed as half-maximal voltage for steady state fast-inactivation at 10 uM by whole cell patch-clamp electrophysiology (reference value: -96.54 +/-1.64 mV); assay type: cell-based; conditions: hek293, 10 µM
Chain of Sodium channel protein type 5 subunit alpha (Q14524 whole entry): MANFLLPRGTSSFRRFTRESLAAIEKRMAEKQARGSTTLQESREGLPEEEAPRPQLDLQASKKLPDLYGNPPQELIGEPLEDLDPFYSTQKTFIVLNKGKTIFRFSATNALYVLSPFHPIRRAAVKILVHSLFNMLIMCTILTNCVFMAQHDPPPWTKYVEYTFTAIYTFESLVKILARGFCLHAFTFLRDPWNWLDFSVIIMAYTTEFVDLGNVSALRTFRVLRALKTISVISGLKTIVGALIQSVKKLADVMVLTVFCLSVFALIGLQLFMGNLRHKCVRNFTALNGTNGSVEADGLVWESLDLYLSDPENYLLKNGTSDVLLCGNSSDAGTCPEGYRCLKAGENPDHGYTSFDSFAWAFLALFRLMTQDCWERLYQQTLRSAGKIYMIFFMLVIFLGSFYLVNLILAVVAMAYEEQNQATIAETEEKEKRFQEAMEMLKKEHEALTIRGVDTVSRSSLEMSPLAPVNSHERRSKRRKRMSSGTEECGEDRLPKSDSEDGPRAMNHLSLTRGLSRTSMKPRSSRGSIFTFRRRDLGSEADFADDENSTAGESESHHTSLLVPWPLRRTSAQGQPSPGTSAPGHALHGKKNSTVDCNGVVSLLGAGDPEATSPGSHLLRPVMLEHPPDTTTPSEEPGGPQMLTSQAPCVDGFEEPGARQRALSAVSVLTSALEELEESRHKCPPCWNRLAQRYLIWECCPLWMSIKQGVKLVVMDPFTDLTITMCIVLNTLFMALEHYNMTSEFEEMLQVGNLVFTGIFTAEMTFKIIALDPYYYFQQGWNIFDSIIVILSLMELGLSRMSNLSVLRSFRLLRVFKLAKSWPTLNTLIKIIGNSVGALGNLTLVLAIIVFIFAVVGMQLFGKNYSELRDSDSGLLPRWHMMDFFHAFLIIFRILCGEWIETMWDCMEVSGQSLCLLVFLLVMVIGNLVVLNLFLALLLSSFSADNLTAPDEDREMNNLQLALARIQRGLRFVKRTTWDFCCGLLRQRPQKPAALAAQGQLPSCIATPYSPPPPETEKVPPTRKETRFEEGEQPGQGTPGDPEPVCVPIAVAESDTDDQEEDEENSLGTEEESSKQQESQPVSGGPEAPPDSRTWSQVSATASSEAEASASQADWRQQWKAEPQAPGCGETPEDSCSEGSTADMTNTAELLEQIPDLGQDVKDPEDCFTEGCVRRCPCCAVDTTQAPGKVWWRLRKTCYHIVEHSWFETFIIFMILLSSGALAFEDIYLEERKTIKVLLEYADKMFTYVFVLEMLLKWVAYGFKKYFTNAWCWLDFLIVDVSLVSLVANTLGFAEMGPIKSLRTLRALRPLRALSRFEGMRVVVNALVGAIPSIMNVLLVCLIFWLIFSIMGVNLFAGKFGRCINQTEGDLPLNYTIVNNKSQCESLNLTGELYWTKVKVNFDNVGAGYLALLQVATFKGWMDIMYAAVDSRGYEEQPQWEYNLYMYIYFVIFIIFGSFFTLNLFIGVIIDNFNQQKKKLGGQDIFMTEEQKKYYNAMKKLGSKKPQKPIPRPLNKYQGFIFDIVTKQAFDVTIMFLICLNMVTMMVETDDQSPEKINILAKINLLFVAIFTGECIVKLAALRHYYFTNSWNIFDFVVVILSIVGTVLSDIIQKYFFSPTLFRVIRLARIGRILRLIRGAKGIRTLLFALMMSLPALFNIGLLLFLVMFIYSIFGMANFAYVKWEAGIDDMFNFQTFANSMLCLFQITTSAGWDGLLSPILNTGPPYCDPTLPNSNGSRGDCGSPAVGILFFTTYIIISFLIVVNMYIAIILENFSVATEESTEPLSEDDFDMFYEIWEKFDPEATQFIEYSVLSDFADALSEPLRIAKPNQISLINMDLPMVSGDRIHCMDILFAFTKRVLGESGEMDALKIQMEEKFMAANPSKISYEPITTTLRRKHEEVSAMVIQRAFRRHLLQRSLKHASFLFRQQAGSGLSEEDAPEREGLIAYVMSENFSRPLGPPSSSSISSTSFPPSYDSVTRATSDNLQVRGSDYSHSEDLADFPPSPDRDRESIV

[4] = Ratio of drug level in brain to plasma in Sprague-Dawley rat at 5 mg/kg, iv and 20 mg/kg, po measured after 6 hrs; assay type: ADME, organism-based; conditions: read-out: BPR
In short: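 Pharmacokinetics in Sprague-Dawley rats given a single iv dose of 5 mg/kg or an oral dose of 20 mg/kg.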

COC[C@@H](NC(C)=O)C(=O)NCc1ccc(Oc2cccc(OC(F)(F)F)c2)cc1
Activity [1]: Toxic | inhibition (INH) [2]: Not Active | V1/2 [3]: -95.36 mV | Kp at 6 h [4]: 1.2
